The source made the active and inactive calls. The rule behind the calls is not given here.
Key:
Escherichia coli [1] = test: Induction of Escherichia coli XL1 blue pUC18 DNA cleavage assessed as conversion of supercoiled DNA to relaxed circular DNA at 1:2 compound to iron molar ratio after 90 mins by agarose gel electrophoresis in presence of Fe3+
How it was run: (§1)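 AQ-thiosemicarbazone (4 μL of 10 mM) preincubated 60 min at 37 °C in bicarbonate buffer with 2 μL of FeSO₄ or FeCl₃ (20 mM or 40 mM stock). pUC18 (2 μL) then added and incubated a further 90 min. Products run on 1% agarose in TAE at 80 V and stained with ethidium bromide (0.5 µg/mL).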

Escherichia coli [2] = test: Induction of Escherichia coli XL1 blue pUC18 DNA cleavage assessed as conversion of supercoiled DNA to relaxed circular DNA at 1:1 compound to iron molar ratio after 90 mins by agarose gel electrophoresis in presence of Fe3+; how it was run: as §1
Escherichia coli [3] = test: Induction of Escherichia coli XL1 blue pUC18 DNA cleavage assessed as conversion of supercoiled DNA to relaxed circular DNA at 1:2 compound to iron molar ratio after 90 mins by agarose gel electrophoresis in presence of Fe2+; how it was run: as §1
Escherichia coli [4] = test: Induction of Escherichia coli XL1 blue pUC18 DNA cleavage assessed as conversion of supercoiled DNA to relaxed circular DNA at 1:1 compound to iron molar ratio after 90 mins by agarose gel electrophoresis in presence of Fe2+; how it was run: as §1
Escherichia coli [5] = test: Induction of Escherichia coli XL1 blue pUC18 DNA cleavage assessed as conversion of supercoiled DNA to relaxed circular DNA at 2 mM after 90 mins by agarose gel electrophoresis
How it was run: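 Supercoiled pUC18 (262 ng, from E. coli XL1 blue) incubated with 2 mM compound in 20 μL of 40 mM bicarbonate buffer pH 8.4 at 37 °C for 90 min. Reaction stopped with loading buffer. Analyzed on 1% agarose in TAE pH 8.24 at 80 V and stained with ethidium bromide (0.5 µg/mL).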

DNA = test: Binding affinity to calf thymus DNA at 20 to 80 uM after 1.5 hrs by UV-vis spectrophotometric analysis; format: nucleic-acid assay; details: Bos taurus
How it was run: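 UV–Vis spectra (200–800 nm, 1 cm cells) of compound at 20, 40, 60 or 80 μM, with or without 0.12 mM CT-DNA. CT-DNA was dissolved in 10 mM Tris-HCl pH 7.9. Mixtures were in 40 mM bicarbonate buffer pH 8.4, incubated 1.5 h at 37 °C with occasional vortexing.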

[6] = system: Radical scavenging activity; test: Antioxidant activity assessed as DPPH radical scavenging activity after 30 mins by spectrophotometric analysis; format: functional
How it was run: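 Test solutions at 8–1000 μM in methanol mixed 1:1 by volume with 200 μM DPPH in methanol, kept 30 min in the dark at room temperature. Absorbance read at 517 nm against blanks without DPPH. Percent scavenging = (A_DPPH − A_sample)/A_DPPH × 100. IC50 (concentration halving DPPH absorbance) read from a plot of % versus concentration. Ascorbic acid and BHT used as standards.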

HeLa [7] = test: Induction of apoptosis in human HeLa cells at IC90 after 24 hrs by propidium iodide staining-based FACS flow cytometric analysis in presence of caspase-9 inhibitor Z-LEHD-FMK; format: functional, cell-based
HeLa [8] = test: Induction of apoptosis in human HeLa cells at IC90 after 24 hrs by propidium iodide staining-based FACS flow cytometric analysis in presence of caspase-8 inhibitor Z-IETD-FMK; format: functional, cell-based
HeLa [9] = test: Induction of apoptosis in human HeLa cells at IC90 after 24 hrs by propidium iodide staining-based FACS flow cytometric analysis in presence of caspase-3 inhibitor Z-DEVD-FMK; format: functional, cell-based
HeLa [10] = test: Cell cycle arrest in human HeLa cells assessed as accumulation at subG1 phase after 24 hrs by propidium iodide staining-based FACS flow cytometric analysis; format: functional
HeLa [11] = test: Cell cycle arrest in human HeLa cells assessed as accumulation at G2/M phase at 2 times IC50 after 24 hrs by propidium iodide staining-based FACS flow cytometric analysis (reference value: 21.66%); format: functional
HeLa [12] = test: Cell cycle arrest in human HeLa cells assessed as accumulation at S phase at 2 times IC50 after 24 hrs by propidium iodide staining-based FACS flow cytometric analysis (reference value: 16.22%); format: functional
HeLa [13] = test: Cell cycle arrest in human HeLa cells assessed as accumulation at G1 phase at 2 times IC50 after 24 hrs by propidium iodide staining-based FACS flow cytometric analysis (reference value: 51.97%); format: functional
HeLa [14] = test: Cell cycle arrest in human HeLa cells assessed as accumulation at subG1 phase at 2 times IC50 after 24 hrs by propidium iodide staining-based FACS flow cytometric analysis (reference value: 9.10%); format: functional
HeLa [15] = test: Cell cycle arrest in human HeLa cells assessed as accumulation at G2/M phase at IC50 after 24 hrs by propidium iodide staining-based FACS flow cytometric analysis (reference value: 21.66%); format: functional
HeLa [16] = test: Cell cycle arrest in human HeLa cells assessed as accumulation at S phase at IC50 after 24 hrs by propidium iodide staining-based FACS flow cytometric analysis (reference value: 16.22%); format: functional
HeLa [17] = test: Cell cycle arrest in human HeLa cells assessed as accumulation at G1 phase at IC50 after 24 hrs by propidium iodide staining-based FACS flow cytometric analysis (reference value: 51.97%); format: functional
HeLa [18] = test: Cell cycle arrest in human HeLa cells assessed as accumulation at subG1 phase at IC50 after 24 hrs by propidium iodide staining-based FACS flow cytometric analysis (reference value: 9.10%); format: functional
MRC5 = test: Cytotoxicity against human MRC5 cells after 72 hrs by MTT assay; format: cell-based; details: MRC5, 72 h
How it was run: (§2)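 Cells seeded in 96-well plates: HeLa 2000, MDA-MB-361 7000, MDA-MB-453 3000, K562, A549 and MRC-5 5000 per well. Compounds added at 5–100 μM (final), DMSO ≤0.5%, in RPMI-1640 with 10% FBS. Added after 24 h, except K562 at 2 h after seeding. Exposure 72 h, then MTT 4 h at 37 °C, SDS solubilization, A570 read. IC50 is the mean ± SD of three independent experiments.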

A549 = test: Cytotoxicity against human A549 cells after 72 hrs by MTT assay; format: functional, cell-based; details: A549, 72 h; how it was run: as §2
K562 = test: Cytotoxicity against human K562 cells after 72 hrs by MTT assay; format: functional, cell-based; details: K562, 72 h; how it was run: as §2
MDA-MB-361 = test: Cytotoxicity against human MDA-MB-361 cells after 72 hrs by MTT assay; format: functional, cell-based; details: MDA-MB-361, 72 h; how it was run: as §2
MDA-MB-453 = test: Cytotoxicity against human MDA-MB-453 cells after 72 hrs by MTT assay; format: functional, cell-based; details: MDA-MB-453, 72 h; how it was run: as §2
HeLa [19] = test: Cytotoxicity against human HeLa cells after 72 hrs by MTT assay; format: functional, cell-based; how it was run: as §2

## CCCCCCNC(=S)N/N=C(/CC(=O)c1cccc2c1C(=O)c1ccccc1C2=O)C(=O)OCC
Escherichia coli [1]
  Activity: inactive
Escherichia coli [2]
  Activity: inactive
Escherichia coli [3]
  Activity: Active
Escherichia coli [4]
  Activity: inactive
Escherichia coli [5]
  Activity: inactive
DNA
  Activity: Active
[6]
  IC50: 26.1 µM
HeLa [7]
  Activity: Active
HeLa [8]
  Activity: Active
HeLa [9]
  Activity: Active
HeLa [10]
  Activity: Dose-dependent effect
HeLa [11]
  Activity: 3.84%
HeLa [12]
  Activity: 17.17%
HeLa [13]
  Activity: 36.66%
HeLa [14]
  Activity: 37.32%
HeLa [15]
  Activity: 19.83%
HeLa [16]
  Activity: 14.62%
HeLa [17]
  Activity: 37.89%
HeLa [18]
  Activity: 25.02%
MRC5
  IC50: 42.1 µM
A549
  IC50: 43.6 µM
K562
  IC50: 5.86 µM
MDA-MB-361
  IC50: 4.45 µM
MDA-MB-453
  IC50: 19.6 µM
HeLa [19]
  IC50: 7.66 µM

Reference: ChEMBL document CHEMBL2390837, “Synthesis, cytotoxic activity and DNA-interaction studies of novel anthraquinone-thiosemicarbazones with tautomerizable methylene group” (Eur J Med Chem, 2013)
